# Test: Toxicity liver stage against HepG2, at 10uM
# Assay type: cell-based
# Design: test concentration 10 uM, cell line HepG2-A16-CD81EGFP
# Conditions: human, HepG2-A16-CD81EGFP cells; read-out: INHIBITION
# Procedure, shortened: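 Uninfected HepG2-A16-CD81EGFP cells, 3 × 10^3 per well, 1536-well, plated on prespotted compound at 10 μM final, parasite-free screening media added to match infected plates; puromycin 10 μM positive, DMSO 0.5% negative; run in parallel with 48 h PbLuc assay at 37 °C, 5% CO2; viability by CellTiter-Glo luminescence, normalized to controls.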
row,SMILES,cytotoxicity at 10 µM
1,FC(F)(F)c1ccc2nc([C@H]3CCN(C4CCOCC4)C3)[nH]c2c1,0.354%
2,CC(C)(C)CN1Cc2cc3c(cc2NCCC1=O)OCO3,-84.3%
3,COC(=O)COn1c(OC)nc2ccccc2c1=O,-4.73%
4,COc1ncnc2c1CCN(C(=O)Cc1cccc(F)c1)CC2,3.88%
5,CC(C)Nc1ccc2c(c1)C1(CCOCC1)C(=O)N2c1ccsc1,11%
6,CCN1CCOCC2(CCCN(c3nncs3)C2)C1 (configuration not stated),8.28%
7,CCc1ccc(C(=O)N2CCCn3nnc(Cn4cccn4)c3C2)cc1,7.8%
8,COc1ccc(-c2c(C(C)C)nn3c(=N)c(C#N)n[nH]c23)cc1,-12.2%
9,CC(C)COc1ccc(C2SCC(=O)Nc3c2c(=O)[nH]n3C(C)C)cc1 (configuration not stated),8.74%
10,Cn1nc(C(=O)NCc2ccc(Cl)cc2)c2c1CCS(=O)(=O)C2,5.01%
11,O=S(=O)(Nc1ccc(Oc2ccc3c(c2)OCO3)cc1)N1CCCCC1,-29.3%
12,Cc1nc(N2CCC(C)CC2)ncc1-c1cc(O)nc(N2CCCC2)n1,9.82%
13,COC(=O)C1CCN(C(=O)c2nnc3ccc(Cl)cc3n2)CC1,12.3%
14,COCCNC(=O)c1cc(C(C)C)nc(N2CCCCC2)n1,9.04%
15,CC(C)c1cc(C(=O)NCCCN(C)C)nc(N2CCCC2)n1,8.49%
16,Cc1ccccc1OC1CCN(CC(=O)Nc2c(C)nn(C)c2C)CC1,0.919%
17,Cc1cc(C)nc(N2CCCC(C)(c3[nH]ncc3C(=O)N(C)C)C2)n1 (configuration not stated),7.42%
18,Fc1cccc(Oc2nccnc2C2CCN(C3CCOCC3)CC2)c1,6.62%
19,NCc1cnn(-c2ccccc2C(=O)NCc2ccccn2)c1,-19.9%
20,Cc1cc(C(=O)N2Cc3ccccc3OC3(CCOCC3)C2)nc(N)n1,-0.928%
21,O=C(NC1CC1)C1CCc2nnc(C3CC3)n21 (configuration not stated),11.2%
22,CC(C)(C)C(=O)N1CCC2(CNS(=O)(=O)c3cnccc3O2)C1 (configuration not stated),10.2%
23,COCCNC(=O)N1CCSC2(CCCCC2)C1,2.07%

row,SMILES,cytotoxicity at 10 µM
1,Cc1nc(C)c(C(=O)N2CCc3cc(F)ccc3C2C)o1 (configuration not stated),10.5%
2,CN(Cc1ccc(F)cc1F)Cc1cc2c(cc1Br)OCCO2,-111%
3,O=C(O)c1ccn(-c2cccc(NC(=O)c3ccccc3Cl)c2)n1,-139%
4,Cc1cccc(C)c1NC(=O)c1cc(S(N)(=O)=O)c(C)o1,-4.27%
5,CCS(=O)(=O)N1CCc2c(cccc2NCc2nc(C)c(C)o2)C1,-46.9%
6,COCc1nc(C(=O)NS(=O)(=O)c2ccc(OC)c(C)c2)cs1,1.06%
7,CN(CCCNC(=O)c1ccccc1F)CC(F)(F)F,-9.25%
8,Cc1nn(C)c(Cl)c1C1CCCN1CC(=O)NC1CCCC1 (configuration not stated),-3.78%
9,Cc1ccoc1CNCc1nnc2n1CC(C(F)(F)F)CC2 (configuration not stated),14.3%
10,Clc1cccc(CNC2CCN(CCc3ccncc3)CC2)c1,-5.62%
11,COc1cc(CN(C)C(=O)NCCNC(=O)C2CC2)ccc1SC,-3.73%
12,CC(NCc1ccco1)c1nnc2n1CCCC2 (configuration not stated),-2.34%
13,CC(Sc1nnnn1C1CCOCC1)C(F)(F)F (configuration not stated),11.5%
14,CCc1ncc2c(n1)CN(Cc1nc3c(F)cccc3[nH]1)CC2,19%
15,OC(COCc1ccccc1)CSc1nnc(C2CC2)n1C1CC1 (configuration not stated),4.93%
16,Cc1ccccc1-c1noc(CNc2ccc(F)cc2OCCO)n1,-41.7%
17,O=C(CCCc1nc(C2CC2)no1)N1CCCC(c2ccn[nH]2)C1 (configuration not stated),12%
18,COc1cc2c(c(OC)c1OC)CCN(CCn1cncn1)CC2,11.5%
19,Cc1cc(C(N)=O)c2c(Br)cccc2n1,1.09%
20,COC(=O)CN(C)Cc1cc(Br)cs1,-2.45%
21,CCc1cnc(CCNC(=O)N2CCCC(c3ncc[nH]3)C2)s1 (configuration not stated),-4.15%
22,CN(CCNC(=O)Nc1ccn(C)n1)Cc1ccc(F)cc1,8.16%
23,Cc1cc(C(=O)NCCN2CCCCC2C)nn1C(C)(C)C (configuration not stated),1.57%

row,SMILES,cytotoxicity at 10 µM
1,Cc1cc(NC(=O)N(CCC#N)CCCN(C)C)ccc1F,-57.7%
2,CO[C@@H]1CO[C@@]2(CCCN(C(=O)C3CC=CC3)C2)C1,-105%
3,CCN1CCC2(CC1)CC(CC(=O)N(C)C)c1ccc(F)cc12 (configuration not stated),-98.6%
4,O=C(C1CCOCC1)N1C[C@H]2CCC[C@@]2(COCc2ccccn2)C1,-112%
5,Cn1nnc2c1CCN(S(C)(=O)=O)C2COCc1ccccc1 (configuration not stated),-100%
6,O=C(c1cccs1)N1CCc2ncnc(C3CCOC3)c2CC1 (configuration not stated),-85.4%
7,COC(=O)[C@@H]1CCCN1C(=O)c1cn(C/C=C/c2ccccc2)nn1,3.61%
8,O=C1NC2(CCN(CCc3ccccc3)CC2)CC1c1ccccc1 (configuration not stated),-48.6%
9,CCc1nnc(CN(C)C(=O)C(CC)n2c(CC)nc3ccccc32)o1 (configuration not stated),-4.27%
10,CC(C)c1noc(-c2ccc(NCCCN3CCCC(O)C3)nc2)n1 (configuration not stated),-6.87%
11,c1ccc(CCCN2CCCN(c3ncnc4[nH]ccc34)CC2)cc1,-5.86%
12,OCC1(O)CCCN(Cc2ccccc2OCCc2ccccc2)CC1 (configuration not stated),-45.4%
13,CCC(=O)c1ccc(OCC(=O)NCC2CC(CC)=NO2)cc1 (configuration not stated),-41.7%
14,COc1cc(-c2cc(C3CCOC3)c(C#N)c(N)n2)ccc1O (configuration not stated),-0.412%
15,CCOc1ccc(-n2nc(C)c(CC(C)=O)c2C)cc1C(N)=O,7.09%
16,CC1(C)CNC(=O)c2nc(CCN3CCC(O)CC3)[nH]c2C1,-10.4%
17,CC1(C)CC(C(=O)N2CCC3(CCC(=O)N(C4CC4)C3)CC2)CCO1 (configuration not stated),0.868%
18,Cc1cnc(-n2cnnc2)c(-c2cccc3c2CCNC3)c1,17.7%
19,CCc1ccc(CN(C/C=C/c2ccccc2)CCOC)nc1,10.2%
20,CCCN1CCN(Cc2cccc(OC)c2)[C@H]2CS(=O)(=O)C[C@H]21,-8.15%
21,COc1ccc(C(C(=O)O)N(C)CCN2CCCC2)c(C)c1 (configuration not stated),3.41%
22,COCCCC1CCCCN1C(=O)c1ccc(SCCO)cc1 (configuration not stated),-50%
23,Cc1cc(C(F)(F)F)cc(N2C[C@@H](CN3CCOCC3)[C@@H](CO)C2)n1,-6.02%

row,SMILES,cytotoxicity at 10 µM
1,COc1ccc(-n2cccn2)c(CN2CCC3(CCNCC3)C2)c1,0.0652%
2,CCc1noc(CN(CC)C(=O)C2CC(=O)N(Cc3ccncc3)C2)n1 (configuration not stated),18.2%
3,CC(C1CCN(Cc2c(Cl)cncc2Cl)CC1)N1CCOCC1 (configuration not stated),-8.68%
4,c1ccc2c(CC3CN(Cc4nccs4)CCO3)cccc2c1 (configuration not stated),1.31%
5,CNc1ccnc(NCC(=O)Nc2cc(C)ccc2OC)n1,-2.9%
6,CCc1nc2c(c(NC3CCC3)n1)CCN(C(=O)CO)CC2,5.42%
7,COc1ccccc1N1CCN(C(=O)Cn2nc(C)cc2C)CC1(C)C,9.62%
8,COc1ccc(C(=O)N2CCCCC2c2ccccn2)c(OC)n1 (configuration not stated),-0.649%
9,CC(C)c1nccc(CN2CCC(c3nc4ccccc4n3C)CC2)n1,7.23%
10,Fc1ccc(-c2noc3c2CN(CC2CC2)CC3)cc1F,-6.39%
11,CC(COc1ccccc1)NS(C)(=O)=O (configuration not stated),-4.05%
12,O=C(COCC1CCCO1)N1CCCN(Cc2ccccc2F)CC1 (configuration not stated),2.86%
13,CCN(CC)C(=O)[C@@H]1C[C@@H](n2cc(-c3cccc(OC)c3)nn2)CN1,-5.98%
14,CSCCNC(=O)c1ccc(OC2CCN(CC(C)(C)C)CC2)c(Cl)c1,-10.9%
15,Cc1nccn1-c1cccc(C2CCCN2S(=O)(=O)N(C)C)n1 (configuration not stated),3.44%
16,O=C1CN(c2ccc(CNC(=O)NCCO)cc2)CCN1,-2.38%
17,CCn1cc(CN2CCCN(C(=O)CCn3cc(C)cn3)CC2)cn1,-2.11%
18,Cc1ccc(C(=O)NCC(O)c2cccc(F)c2)c(=O)[nH]1 (configuration not stated),-2.83%
19,Cc1ccc(C)c(S(=O)(=O)NC(=O)c2ccc(C)[nH]c2=O)c1,-1.07%
20,N#CCCNC(=O)CN1CC(n2cccn2)C1,-7.29%
21,CCn1ccnc1CN1CCN(CCOc2ccc(C#N)cc2)CC1,-3.75%
22,CC(CNC(=O)c1ccc(=O)[nH]n1)N1CCc2ccccc21 (configuration not stated),-8.93%
23,CC(C)n1ncc2cc(NC(=O)N3CCC(N4CCCC4)C3)cnc21 (configuration not stated),-8.58%

row,SMILES,cytotoxicity at 10 µM
1,Cc1ccc(NC2CCN(C(=O)COCC(F)(F)F)CC2)nn1,6.38%
2,Cc1ccc(NC(=O)N(C)Cc2cnn(C)c2)cc1OCC(F)F,-0.243%
3,Fc1cccc(CN2CCC(c3cc4ncccc4cn3)CC2)c1F,-7.62%
4,Fc1ccccc1Cn1c(C2CCNCC2)cc2cccnc21,1.25%
5,Cc1nc2sccn2c1CNC1(c2ccccc2F)CCCC1,11.3%
6,CCc1ccc(CN(CCCn2ccnc2)Cc2ccc(C)s2)o1,3.86%
7,O=C1COC2(CCN(Cc3ccoc3)CC2)CN1c1ccsc1,3.09%
8,CN(C)C(=O)[C@H]1C[C@H]2OCC[C@H]2N(Cc2ccc(F)cc2)C1,-76.1%
9,CCn1nnc2c1C(COCCN(C)C)CN(S(=O)(=O)CC)C2 (configuration not stated),-4.38%
10,Cc1cccc(CN2CCc3ncnc(-c4ccsc4)c3CC2)n1,-78.2%
11,CN(C)C(=O)C1CN(Cc2ccsc2)Cc2ccnn2C1 (configuration not stated),-6.75%
12,CC1c2ncc(CN3CCN(C)CC3)n2CCN1Cc1ccccn1 (configuration not stated),-0.23%
13,COc1cc(N2C[C@H]3CCN(CCN4CCCC4)C[C@H]3C2)ncn1,12%
14,Cc1cnc(N2CCC[C@@H]3CN(CC(=O)N(C)C)C[C@@H]32)nc1,11.4%
15,O=C(NCc1ccccc1)c1nc2c(o1)CN(C(=O)c1cccnc1)C2,-76.9%
16,COc1ccc(CN2CCC3(CC2)CCN(CC2CC2)C3=O)cc1,8.18%
17,CN(C)C(=O)N1CCC2(CCCN(Cc3cnn(C)c3)C2)C1 (configuration not stated),4.91%
18,Cn1ccc(CN2CCCC23CCN(Cc2ccccc2F)CC3)n1,-104%
19,CCOCC1CN(Cc2cnn(C)c2)Cc2c1cnn2CC (configuration not stated),-83.4%
20,Cc1cccc(CN2CCCC3(CCN(CC4CCCO4)CC3)C2)n1 (configuration not stated),-121%
